Key:
[1] = Cytotoxicity against human H460 cells incubated for 48 hrs by MTT assay; format: functional, cell-based; conditions: NCI-H460, 48 h
Procedure, shortened: (§1)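 Human tumour lines (HL-60 leukemia, Hep3B liver, H460 lung, A498 renal, COLO205 colon, 2774 and SK-OV-3 ovarian) and normal Detroit 551 skin fibroblasts were exposed to a range of concentrations for 48 h. IC50 is the concentration giving 50% proliferation inhibition, as the mean of three independent determinations.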

COLO 205 = assay: Cytotoxicity against human COLO205 cells incubated for 48 hrs by MTT assay; format: functional, cell-based; conditions: COLO 205, 48 h; procedure, shortened: as §1
Detroit 551 = assay: Cytotoxicity against human Detroit 551 cells incubated for 48 hrs by MTT assay; format: cell-based; conditions: Detroit 551, 48 h; procedure, shortened: as §1
SK-OV-3 = assay: Cytotoxicity against human SKOV3 cells incubated for 48 hrs by MTT assay; format: functional, cell-based; conditions: SK-OV-3, 48 h; procedure, shortened: as §1
[2] = Cytotoxicity against human Hep3B cells incubated for 48 hrs by MTT assay; format: functional, cell-based, Hep 3B2; procedure, shortened: as §1
A498 = assay: Cytotoxicity against human A498 cells incubated for 48 hrs by MTT assay; format: functional, cell-based; conditions: A498, 48 h
[3] = Cytotoxicity against human 2774 cells incubated for 48 hrs by MTT assay; format: functional, cell-based; procedure, shortened: as §1
HL-60 = assay: Cytotoxicity against human HL60 cells incubated for 48 hrs by MTT assay; format: functional, cell-based; conditions: HL-60, 48 h; procedure, shortened: as §1
MCF7 = assay: Cytotoxicity against human MCF7 cells; format: functional, cell-based

SMILES | IC50 [1] | IC50 (COLO 205) | IC50 (Detroit 551) | IC50 (SK-OV-3) | IC50 [2] | IC50 (A498) | IC50 [3] | IC50 (HL-60) | IC50 (MCF7)
CCOC(=O)c1cc2c3ccccc3n(Cc3ccc(F)cc3)c2cn1 | > 100 µM | > 100 µM | > 100 µM | > 100 µM | > 100 µM | 50.4 µM | > 100 µM | > 100 µM | –
CCOC(=O)c1cc2c3ccccc3n(Cc3cc(OC)c(OC)c(OC)c3)c2cn1 | > 100 µM | > 100 µM | > 100 µM | > 100 µM | > 100 µM | > 100 µM | > 100 µM | 21.9 µM | –
CCOC(=O)c1cc2c3ccccc3n(Cc3cccnc3)c2cn1 | > 100 µM | > 100 µM | > 100 µM | > 100 µM | > 100 µM | > 100 µM | > 100 µM | > 100 µM | –
OCc1cc2c3ccccc3nc-2c[nH]1 | > 100 µM | > 100 µM | > 100 µM | > 100 µM | > 100 µM | > 100 µM | > 100 µM | > 100 µM | –
O=C(O)c1cc2c3ccccc3nc-2c[nH]1 | 70.5 µM | 49.6 µM | > 100 µM | > 100 µM | 75 µM | > 100 µM | > 100 µM | 75 µM | –
CCOC(=O)c1cc2c3ccccc3n(Cc3ccc(OC)cc3)c2cn1 | 50 µM | 36.9 µM | 50 µM | > 100 µM | 50 µM | 38.5 µM | > 100 µM | 39 µM | –
CCOC(=O)c1cc2c(cn1)[nH]c1ccccc12 | > 100 µM | > 100 µM | > 100 µM | > 100 µM | > 100 µM | > 100 µM | > 100 µM | > 100 µM | –
CCOC(=O)c1cc2c3ccccc3n(Cc3cccc(OC)c3)c2cn1 | – | 26.7 µM | – | > 100 µM | – | 21.6 µM | > 100 µM | – | –
OCc1ccc2c(c1)c1ccccc1n2Cc1ccc(Cl)nc1 | – | – | – | – | – | – | – | – | 20 µM
O=C(O)c1cc2c3ccccc3n(Cc3ccccc3)c2cn1 | 18.5 µM | 31 µM | – | – | 4.4 µM | 9.2 µM | – | 5 µM | –

Source: ChEMBL document CHEMBL3608281, “Synthesis and biological evaluation of novel 3,9-substituted β-carboline derivatives as anticancer agents” (Bioorg Med Chem Lett, 2015)
